# MT stabilize HCS: microtubule stabilization, imaging screen; HeLa tubulin immunostaining HCS, 24 h; share of cells brighter than vehicle mean+2SD; % tubulin-high responders, % at 10 µM; hit rate 0.83% among 200,000; AID 2205;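 active = plate Z-score above 3 for both tubulin-high and condensed-nucleus cell shares, with cell loss under 80%, at 10 µM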;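 also: anti alpha tubulin signal scored within the nucleus-defined area of each cell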
# bCat nuc transl: beta-catenin nuclear translocation modulation; HeLa beta-catenin nuclear translocation, immunofluorescence imaging; nuclear translocation activity, % at 5 µM; hit rate 0.3% among 190,000; AID 1665;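 active = nuclear translocation activity above 50% at 5 µM, with a well cell count of 50 or more; inconclusive = wells under 50 cells across six images, flagged as toxic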;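 also: per-cell ratio of nuclear to cytoplasmic median beta-catenin stain intensity; plate controls were DMSO negative control for no effect and GSK-3 inhibitor IX positive control for full effect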
#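 Test system: human HeLa cells, native beta-catenin. Compound dosing: 5 µM primary single dose, 0.1% DMSO, 0.02–20 µM confirmation series. Incubation: compound exposure 24 h at 37°C. Detection: beta-catenin immunostaining with DAPI counterstain, 20x imaging, 6 fields/well. Read-out basis: Nuclear/cytoplasmic beta-catenin signal ratio, % activation.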
# ROMK primary: modulates human ROMK potassium channel activity. B-score at 10 µM. hit rate 2% among 130,000. Tet-inducible ROMK, thallium flux fluorescence; actives lie on both sides. P48048;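 active = signal ratio slope over the read window, or its plate-corrected B-score, at least 3 SD from the plate mean, either direction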;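 also: B-score of the F/F0 ratio slope over 7 to 12 s after thallium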
# Target sequence (P48048 whole entry, looked up): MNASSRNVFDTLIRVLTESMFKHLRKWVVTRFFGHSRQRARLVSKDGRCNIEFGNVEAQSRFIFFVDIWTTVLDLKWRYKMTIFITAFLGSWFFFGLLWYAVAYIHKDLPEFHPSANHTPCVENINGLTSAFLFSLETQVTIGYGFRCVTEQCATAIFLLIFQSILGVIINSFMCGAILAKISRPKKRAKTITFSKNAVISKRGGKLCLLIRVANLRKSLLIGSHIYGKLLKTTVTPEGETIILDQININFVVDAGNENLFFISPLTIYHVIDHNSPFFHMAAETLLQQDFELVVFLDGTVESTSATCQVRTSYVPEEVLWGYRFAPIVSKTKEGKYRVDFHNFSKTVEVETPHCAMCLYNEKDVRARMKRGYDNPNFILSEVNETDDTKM
# HSV replic up: increases HSV replication in cells. AID 1956. maximum fold increase. hit rate 0.005% among 220,000. HSV replication augmentation in cells, fold increase; in the data active = maximum fold increase above about 1.5; inconclusive = no clear call, values can overlap the other calls; tested in PC3 cells
# INS promoter inh: TRM-6 insulin promoter activity inhibition | inhibition, % at 2 µM | TRM-6 cells, insulin promoter-eGFP reporter, imaging; reporter expression induced with tamoxifen | hit rate 0.9% among 130,000 | AID 1273;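 active = inhibition above the mean plus 3 SD, with well images judged a real hit on visual review, cut at about 60% in these data, passing the limit was not always enough; inconclusive = inhibition over the cutoff but images rejected on review; inactive = inhibition not above the cutoff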
# Starred values were filed as active, the others as inactive; i = inactive; ? = inconclusive; / = no result given. Only some compounds are listed: those with a hit (about 2.4% of all), similar ones and a draw of the others.
SMILES,MT stabilize HCS,bCat nuc transl,ROMK primary,HSV replic up,INS promoter inh
CCOC(=O)C(C)Sc1ccc2nnc(CCNS(=O)(=O)c3ccccc3)n2n1 (stereo unspecified),3.0,-0.2,0.935,i,/
N#Cc1nc(Cc2cccc3ccccc23)oc1NCCN1CCCCC1,5.1,-3.4,-5.58*,i,/
COc1cc(C(=O)Nc2ccc(Br)cc2C(=O)c2cc(OC)c(OC)c(OC)c2)cc(OC)c1OC,34.3*,3.5,/,i,/
COc1cc(NC(=O)N2CCNC2=O)cc(C(=O)Nc2cccc(C(F)(F)F)c2)c1,/,54.8*,/,i,/
O=c1c2c3c(sc2[nH]c(=S)n1Cc1ccco1)CCC3,/,1.3,-5.52*,i,/
S=C(Nc1cccc(Cl)c1Cl)Nn1cnnc1,3.7,2.6,/,i,/
O=C(OCCOc1ccccc1)c1n[nH]c2ccccc12,/,-4.8,/,i,/
O=c1c2cc(Br)ccc2nc(-c2ccc([N+](=O)[O-])cc2)n1O,1.4,-1.5,1.11,i,-13.3
CCN1CCN(CC(=O)Nc2c(C(=O)OC)[nH]c3cccc(Cl)c23)CC1,4.2,-7.2,1.26,i,78.6*
CCN(CC)S(=O)(=O)c1ccc(C(=O)NCCc2ccccn2)cc1,4.3,-3.7,0.593,i,47.1
O=C(NCC1COc2ccccc2O1)C1CCN(S(=O)(=O)c2cccc3nsnc23)CC1 (stereo unspecified),5.7,/,/,i,-50.0
CC1(c2ccc(Cl)cc2Cl)OCC(Cn2ccnc2)O1 (stereo unspecified),36.1*,1.6,2.6,i,18.2
Cc1nc(NC(=O)COC(=O)c2cc3c(s2)CCC(C)C3)c(Cl)cc1Cl (stereo unspecified),1.7,-2.1,0.399,i,7.1
O=C(Nc1ccc(Cl)cc1C(=O)NCC1CCCO1)c1ccco1 (stereo unspecified),4.8,-4.7,/,i,75.0*
N#CCCS(=O)(=O)c1nnnn1-c1ccccc1,4.1,-3.2,-4.75*,i,28.6
CCOCCCn1c(=S)[nH]c2ncccc2c1=O,4.6,-1.9,/,/,100.0*
CCCCCn1nc(C)c(/C=N\NC(=O)c2cc(C)oc2C)c1C,3.1,-1.1,/,i,84.6*
O=C(NCc1ccco1)c1sc(=S)n2c1[nH]c(=O)c1ccccc12,3.2,0.2,-3.69*,i,35.7
COc1ccc(C2=NN(CN3C(=O)C(=O)c4ccccc43)C(c3ccc(OC)cc3)C2)cc1 (stereo unspecified),3.9,-3.3,0.225,i,-71.4
C=CCNc1nc(N2CCCC2)nc2ccccc12,3.0,/,/,/,78.8*
CCOc1ccc2nc(/N=C/c3c(C)[nH]n(-c4ccccc4)c3=O)sc2c1,3.5,/,2.6*,i,/
CCn1c2ccccc2c2cc(NC(=O)c3ccc(=O)oc3)ccc21,/,2.0,0.398,i,/
CC(C)(C)NC(=O)NC(=O)CN1CCN(c2ncc(C(F)(F)F)cc2Cl)CC1,2.6,/,-0.336,i,67.9*
CCCCCC(=O)NC(=S)Nc1ccc2oc(=O)ccc2c1,4.3,-1.8,-0.587,i,/
O=S(=O)(c1ccc(NC(=S)NN=C2CCCCC2)cc1)N1CCOCC1,4.0,3.0,0.777,i,/
SMILES,MT stabilize HCS,bCat nuc transl,ROMK primary,HSV replic up,INS promoter inh
Nc1ccccc1-c1nc2ccccc2[nH]1,3.5,-0.5,-0.828,i,93.8*
Cc1cc(=O)[nH]c(SCC(=O)Nc2ccccc2C#N)c1C#N,43.5*,-0.2,-0.663,i,-13.5
COc1cc(S(=O)(=O)Nc2c(C)cc(C)cc2C)ccc1Cl,2.9,/,0.143,i,0.0
Cc1ccc(C(=O)N[C@H](C(=O)Nc2cc(Cl)cc(Cl)c2)C(C)C)cc1,2.4,-2.4,/,i,/
CC12CC3CC(C)(C1)CC(Nc1nc(N4CCOCC4)nc4ccccc14)(C3)C2,/,-0.5,/,i,/
CCN(CC)C(=O)CSc1nnc2nnc3cc(OC)ccc3n12,/,-0.3,2.16,i,/
CCCc1nn(CCc2ccccn2)c(N)c1CC,12.4,-6.8,0.017,i,69.2*
C=CCSc1nc2ccccc2n1S(=O)(=O)c1ccc(C)cc1,3.4,8.7,0.889,i,94.7*
CC(C)(C)CC(=O)NCc1ccc(F)cc1,0.8,/,-0.249,i,73.3*
Cc1ccc(C)c(S(=O)(=O)N2CCCOC2CNC(=O)C(=O)NCc2ccncc2)c1 (stereo unspecified),2.7,-3.1,-0.0182,i,/
Cc1ccc(-c2nnc(SCC(=O)N/N=C/c3ccc(C)s3)n2-c2ccccc2)cc1,10.3,44.3,/,/,/
CCn1c(=O)n(-c2ccc(Cl)cc2)c(=O)c2c3c(sc21)COC(C)(C)C3,3.1,-2.0,/,i,74.3*
Cc1cccc(NC(=O)NNC(=O)c2sccc2-n2cccc2)c1,9.8,-3.1,0.888,i,/
COc1ccc(NC(=S)NNc2ccc([N+](=O)[O-])cc2S(=O)(=O)Nc2ccc(C)cc2C)cc1,3.8,-0.8,0.866,i,-21.4
CC(C)=CCc1c(O)cc(O)c2c(=O)c3c(CC=C(C)C)c(O)ccc3oc12,/,/,/,i,/
CCOC(=O)CNc1ccc(OC(F)(F)F)cc1,/,-2.9,/,i,/
O=C(Nc1cccn(Cc2c(Cl)cccc2Cl)c1=O)C1CC1,3.7,0.8,-1.39,i,/
CCOC(=O)c1nnsc1Nc1ccc(C)c(C)c1,2.7,-1.4,-1.34,i,6.7
CCC(C)(C)C(=O)Nc1ccc(OC)cc1[N+](=O)[O-],0.3,-0.1,/,i,100.0*
Cc1cc(C)cc(NC(=O)COc2ccc(C(=S)N3CCOCC3)cc2)c1,3.7,-3.8,0.109,i,-47.1
O=C(NNc1ncc(C(F)(F)F)cc1Cl)c1c(Cl)cccc1Cl,21.3*,/,/,i,26.5
Cc1ccccc1NC(=O)C(=Cc1ccc(C(=O)O)cc1)C(=O)Nc1ccccc1C,11.0,-0.6,-0.352,i,-27.8
COc1ccc(C2C3=C(CCCC3=O)Nc3ccc4ncccc4c32)cc1OC (stereo unspecified),1.1,-1.3,0.302,i,/
CC(=O)Nc1ccc(/C=C(\C#N)C(=O)NC2CCCCC2C)cc1 (stereo unspecified),3.3,2.6,-0.0946,i,/
C=CCNC(=O)C1CCN(c2cnccn2)CC1,4.6,1.7,-0.0132,i,/
SMILES,MT stabilize HCS,bCat nuc transl,ROMK primary,HSV replic up,INS promoter inh
C=CCn1c(-c2cccs2)nc2ccccc21,1.3,-0.4,/,i,80.0*
COc1cccc(-n2c([S-])c(C(=O)Nc3ccc(S(=O)(=O)N4CCOCC4)cc3)[n+]3cc(C(N)=O)ccc23)c1,/,1.3,/,i,/
O=C1C2ON(c3ccccc3)C(c3ccncc3)C2C(=O)N1c1ccccc1 (stereo unspecified),5.1,-1.3,1.4,i,72.7*
COc1ccc2c(Cl)c(C(=O)N/N=C/c3c(C)[nH]c4ccccc34)sc2c1,21.5*,77.5*,/,i,/
Cc1ccc(C(=O)NC(=S)Nc2nc(-c3cccc([N+](=O)[O-])c3)cs2)c(Cl)c1,6.6,1.4,/,i,85.7*
O=S(=O)(CCSc1ccc(C(F)(F)F)cn1)c1ccc(Cl)cc1,/,1.4,/,i,/

# From PubChem BioAssay
